From ChEMBL document CHEMBL5576114, “Inhibition of DXR in the MEP pathway with lipophilic N-alkoxyaryl FR900098 analogs” (RSC Med Chem, 2024)
pIC50: −log10 of the molar value. Activity calls are given as the source filed them. The calls are words filed in the database; no cut-off is given here.

Assays:
[1] = biological target: T1, 1-deoxy-D-xylulose 5-phosphate reductoisomerase (Mycobacterium tuberculosis, UniProt P9WNS1); experiment: Inhibition of Mycobacterium tuberculosis DXR using DXP as substrate preincubated for 10 mins followed by NADPH addition and measured after 5 mins by spectrophotometric assay
T1 sequence (P9WNS1 whole entry): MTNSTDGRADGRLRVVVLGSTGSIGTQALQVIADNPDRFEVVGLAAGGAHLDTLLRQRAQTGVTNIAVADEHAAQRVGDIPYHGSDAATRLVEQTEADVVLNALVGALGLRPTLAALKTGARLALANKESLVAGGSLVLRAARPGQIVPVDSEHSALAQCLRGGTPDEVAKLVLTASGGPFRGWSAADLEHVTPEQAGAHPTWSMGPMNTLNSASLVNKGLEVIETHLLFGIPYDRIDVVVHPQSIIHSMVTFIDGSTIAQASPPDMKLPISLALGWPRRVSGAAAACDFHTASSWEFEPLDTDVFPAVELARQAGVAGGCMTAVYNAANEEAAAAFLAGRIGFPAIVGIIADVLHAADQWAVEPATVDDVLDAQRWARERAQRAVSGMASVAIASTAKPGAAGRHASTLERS

[2] = test system: Mycobacterium tuberculosis; experiment: Antibacterial activity against Mycobacterium tuberculosis H37Rv assessed as reduction in bacterial growth; format: functional
[3] = biological target: T2, 1-deoxy-D-xylulose 5-phosphate reductoisomerase, apicoplastic (Plasmodium falciparum (isolate 3D7), UniProt Q8IKG4); experiment: Inhibition of Plasmodium falciparum DXR
T2 sequence (Q8IKG4 whole entry): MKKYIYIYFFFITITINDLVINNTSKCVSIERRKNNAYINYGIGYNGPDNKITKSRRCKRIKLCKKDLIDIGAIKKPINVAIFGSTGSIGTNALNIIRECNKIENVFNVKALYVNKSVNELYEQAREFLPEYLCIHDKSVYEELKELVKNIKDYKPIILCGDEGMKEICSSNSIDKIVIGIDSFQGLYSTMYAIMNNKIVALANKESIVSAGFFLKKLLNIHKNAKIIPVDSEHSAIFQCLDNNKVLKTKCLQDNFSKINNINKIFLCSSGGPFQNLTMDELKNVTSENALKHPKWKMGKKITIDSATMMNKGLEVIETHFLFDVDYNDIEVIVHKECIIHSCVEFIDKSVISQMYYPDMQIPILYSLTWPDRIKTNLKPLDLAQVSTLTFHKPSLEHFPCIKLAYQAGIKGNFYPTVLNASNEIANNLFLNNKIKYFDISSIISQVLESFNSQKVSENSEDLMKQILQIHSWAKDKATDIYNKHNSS

[4] = biological target: T2, 1-deoxy-D-xylulose 5-phosphate reductoisomerase, apicoplastic; experiment: Inhibition of Plasmodium falciparum DXR expressed in Escherichia coli BL21 CodonPlus (DE3)-RIL cells using DOXP as substrate in presence of NADPH by UV-visible spectrophotometry
[5] = Cytotoxicity against human HepG2 cells assessed as reduction in cell viability after 24 hrs by Cell Titer Glo assay; format: toxicity, cell-based
Procedure, shortened: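 HepG2 cells in DMEM with 4 mM L-glutamine and 4.5 g/L glucose, trypsinized and plated from a 4×10^5 cells/mL suspension. Compounds were tested as two-fold dilutions from 100 to 0.1 µg/mL, with a DMSO-only control, in duplicate. After 24 h at 37 °C, 5% CO2, CellTiter-Glo luminescence was read after 20 min in the dark.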

Plasmodium falciparum [6] = experiment: Antiplasmodial activity against Plasmodium falciparum E1-C12 harboring with had1 mutation assessed as reduction in parasite growth by measuring DNA content after 3 days in presence of IPP by PicoGreen staining based FLUOstar omega microplate reader analysis; format: functional, organism-based; conditions: time 3.0 day
Procedure, shortened: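 IPP rescue in had1 E1-C12 parasites: 125 µM IPP was present for the whole assay. Cultures at 2% hematocrit in Albumax-supplemented RPMI, 5% O2/5% CO2, 37 °C, started at 0.5% parasitemia. Inhibitors were dosed at 1.2 nM–492.4 µM, and growth was read after 3 days by PicoGreen fluorescence. 4-parameter fit; duplicate wells, biological triplicates.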

[7] = biological target: T3, 1-deoxy-D-xylulose 5-phosphate reductoisomerase, apicoplastic (Plasmodium falciparum (isolate 3D7)) (UniProt Q8IKG4); experiment: Inhibition of Plasmodium falciparum DXR expressed in Escherichia coli BL21 CodonPlus (DE3)-RIL cells using DOXP as substrate at 100 uM in presence of NADPH by UV-visible spectrophotometry relative to control
T3 sequence (whole entry): T2 sequence (Q8IKG4 whole entry)
Procedure, shortened: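 PfDXR single-point test at 100 µM inhibitor. Conditions: 0.86 µM IMAC-purified enzyme, 100 mM Tris pH 7.8, 25 mM MgCl2, 150 µM NADPH, 37 °C. Reaction was started with 144 µM DOXP, and NADPH oxidation was monitored at 340 nm. Percent remaining activity was reported; technical duplicates.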

[8] = test system: Mycobacterium tuberculosis; experiment: Antibacterial activity against Mycobacterium tuberculosis H37Rv assessed as reduction in bacterial growth incubated for 2 weeks by macroscopic plate reader analysis; format: functional; conditions: 336 h
Procedure, shortened: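 H37Rv grown in 7H9 broth with 0.08% NaCl, 0.4% glucose, 0.05% casitone and 0.05% tyloxapol, then diluted 1:500. Compounds were made as 20 mg/mL DMSO stocks and run as eleven 2-fold serial dilutions. Plates were held 2 weeks at 37 °C and MIC99 was read macroscopically. Three independent measurements.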

Plasmodium falciparum [9] = experiment: Antiplasmodial activity against Plasmodium falciparum E1-C12 harboring with had1 mutation assessed as reduction in parasite growth by measuring DNA content after 3 days by PicoGreen staining based FLUOstar omega microplate reader analysis; format: functional, organism-based; conditions: time 3.0 day
Procedure, shortened: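 E1-C12 (had1) parasites, asynchronous, at 2% hematocrit in RPMI-1640/0.5% Albumax with hypoxanthine, under 5% O2/5% CO2/90% N2 at 37 °C. Started at 0.5% parasitemia and dosed at 1.2 nM–492.4 µM. After 3 days, DNA was stained with PicoGreen (ex 485/em 528). IC50 came from a 4-parameter fit; technical duplicates, biological triplicates.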

[10] = biological target: T1, 1-deoxy-D-xylulose 5-phosphate reductoisomerase; experiment: Inhibition of Mycobacterium tuberculosis DXR expressed in Escherichia coli BL21 CodonPlus (DE3)-RIL cells using DOXP as substrate in presence of NADPH by UV-visible spectrophotometry
Plasmodium falciparum [11] = experiment: Antiplasmodial activity against Plasmodium falciparum 3D7 assessed as reduction in parasite growth by measuring DNA content after 3 days by PicoGreen staining based FLUOstar omega microplate reader analysis; format: functional, organism-based; conditions: 3D7, 72 h
Procedure, shortened: (§1)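 Asynchronous cultures in 2% hematocrit, RPMI-1640 complete medium with 0.5% Albumax, under 5% O2/5% CO2/90% N2 at 37 °C. Diluted to 0.5% parasitemia, inhibitors 1.2 nM to 492.4 µM added at start. Growth read after 3 days as DNA content by PicoGreen fluorescence (485/528 nm). IC50 from 4-parameter nonlinear regression; technical duplicate, biological triplicate.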

[12] = biological target: T4, 1-deoxy-D-xylulose 5-phosphate reductoisomerase (Mycobacterium tuberculosis) (UniProt P9WNS1); experiment: Inhibition of Mycobacterium tuberculosis DXR expressed in Escherichia coli BL21 CodonPlus (DE3)-RIL cells using DOXP as substrate at 100 uM in presence of NADPH by UV-visible spectrophotometry relative to control
T4 sequence (whole entry): T1 sequence (P9WNS1 whole entry)
Procedure, shortened: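 Recombinant MtbDXR (pET101/D-TOPO in E. coli BL21 CodonPlus (DE3)-RIL, IMAC-purified) at 0.89 µM in 100 mM MES pH 6.5, 25 mM MgCl2, 150 µM NADPH, 47 µM DOXP, 37 °C. Inhibitor was tested at a single 100 µM. NADPH oxidation was followed at 340 nm, and percent remaining activity was reported. Technical duplicates.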

Plasmodium falciparum [13] = experiment: Antiplasmodial activity against Plasmodium falciparum; format: functional, organism-based; procedure, shortened: as §1

## CC(=O)N(O)CCCP(=O)(O)O [FR-900098]
[1]
  pIC50: 5.54
[2]
  MIC: > 500 µg/mL
[3]
  pIC50: 7.66

## COc1ccc(C(C)ON(CCC(c2ccc(Cl)c(Cl)c2)P(=O)(O)O)C(C)=O)cc1 (stereo not drawn)
[4]
  pIC50: 6.96
[5]
  IC50 at 24 h: > 200000 nM
Plasmodium falciparum [6]
  Activity: inactive
[7]
  inhibition: > 90%
[8]
  MIC: > 98 µM
Plasmodium falciparum [9]
  Activity: Active
[10]
  pIC50: 6.11
Plasmodium falciparum [11]
  pIC50: 6.52
[12]
  inhibition: > 90%

## O=CN(O)CCCP(=O)(O)O [FOSMIDOMYCIN]
Plasmodium falciparum [13]
  pIC50: 5.99
[2]
  MIC: > 500 µg/mL

## CC(=O)N(CCC(c1ccc(Cl)c(Cl)c1)P(=O)(O)O)OC(C)c1ccc(F)cc1 (stereo not drawn)
[4]
  pIC50: 6.33
[5]
  IC50 at 24 h: > 200000 nM
Plasmodium falciparum [6]
  Activity: inactive
[7]
  inhibition: > 90%
[8]
  MIC: > 200 µM
Plasmodium falciparum [9]
  Activity: Active
[10]
  pIC50: 5.32
Plasmodium falciparum [11]
  pIC50: 5.62
[12]
  inhibition: > 90%
